{"source": "paper PMC3712066", "about": "(Diabetes, 2013)", "key": {"[1]": {"system": "FasL, caspase-8, Bid, active caspase-3, BclxL", "assay": "Proapoptotic and survival signaling in neuroretina", "assay_type": "in vivo, Sprague-Dawley rats", "details": "neuroretina of diabetic rats; SST eye drops 10 mg/mL; Western blot", "outline": "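Neuroretina protein extracts were Western blotted for FasL, caspase-8, Bid, Bim, BclxL and active caspase-3, with α-tubulin as loading control. Autoradiograms were quantified by scanning densitometry as arbitrary units, means ± SD. Tissue came from STZ-diabetic rats given daily 10 mg/mL drops or saline vehicle for 14 days, and from nondiabetic controls.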"}, "[2]": {"system": "rats with streptozotocin-induced diabetes mellitus (STZ-DM)", "assay": "Assessment of glial activation", "assay_type": "in vivo, Sprague-Dawley rats", "details": "dose-response; SST eye drops 0.5 mg/mL compared with 2 or 10 mg/mL", "outline": "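Male Sprague-Dawley rats made diabetic with STZ 60 mg/kg i.v. (glucose above 250 mg/dL). One drop daily for 14 days, plus one ~1 h before necropsy; saline vehicle; dose-response at 10, 2, 0.5 mg/mL. Paraffin retinal sections blocked in PBS/1% BSA/0.05% Triton X-100. Rabbit anti-GFAP 1:100, 36 h at 4C; Alexa Fluor 568 secondary. Scored 0–5 by GFAP extent, endfeet/GCL to ONL.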"}, "[3]": {"system": "AMPA-induced neurotoxicity", "details": "intravitreal administration; cited from earlier work"}, "[4]": {"system": "glutamate/aspartate transporter (GLAST)", "assay": "GLAST expression in retina", "assay_type": "in vivo, Sprague-Dawley rats", "details": "diabetic rats treated with SST eye drops 10 mg/mL", "outline": "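GLAST mRNA by real-time PCR, normalized to β-actin (relative quantification). For protein, paraffin retinal sections were retrieved in 10 mmol/L sodium citrate pH 6.0 and blocked 1 h at room temperature in 2% BSA/0.05% Tween PBS. They were probed with anti-GLAST 1:200, then Alexa Fluor 488 anti-rabbit (1 h), with DAPI. Fluorescence intensity was quantified as for GFAP. Rats were STZ-diabetic on daily drops or saline.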"}, "[5]": {"assay": "Ophthalmological examinations", "assay_type": "in vivo, Sprague-Dawley rats", "details": "SST eye drops 10 mg/mL, 20 µL once daily; baseline and follow-up (days 7 and 13)", "outline": "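All animals had slit lamp biomicroscopy, indirect ophthalmoscopy and intraocular pressure measurement at baseline and on days 7 and 13 posttreatment. Groups were nondiabetic controls on vehicle, and STZ-diabetic (60 mg/kg i.v.) male Sprague-Dawley rats on once-daily drops of test compound (10 mg/mL) or 0.9% NaCl vehicle.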"}, "[6]": {"system": "rats with streptozotocin-induced diabetes mellitus (STZ-DM)", "assay": "Electroretinography", "assay_type": "in vivo, Sprague-Dawley rats", "details": "diabetic rats, SST eye drops 10 mg/mL once daily; scotopic", "outline": "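Scotopic ERG was recorded in both eyes before treatment and on day 14, after at least 1 h dark adaptation. Rats were under isoflurane with 0.5% proparacaine topically. b-wave amplitude and implicit time were measured to ISCEV definitions after scotopic flash (0 db). Animals were STZ-diabetic rats on daily 10 mg/mL drops or saline vehicle. Paired t test within group; means ± SD.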"}, "[7]": {"system": "rats with streptozotocin-induced diabetes mellitus (STZ-DM)", "assay": "Assessment of retinal apoptosis", "assay_type": "in vivo, Sprague-Dawley rats", "details": "TUNEL; SST eye drops 10 mg/mL once daily, 15 days"}}}
{"substance": "Somatostatin [SST]", "values": [{"measurement": "BclxL expression", "setting": "[1]", "result": "greatly improved"}, {"measurement": "effect in preventing glial activation and apoptosis", "setting": "[2]", "result": "significantly lower than that obtained using either 2 or 10 mg/mL"}, {"measurement": "protection of the retina from AMPA-induced neurotoxicity", "setting": "[3]", "result": "protects the retina from AMPA-induced neurotoxicity"}, {"measurement": "diabetes-induced downregulation of GLAST gene and protein expression", "setting": "[4]", "result": "this downregulation was prevented"}, {"measurement": "GLAST protein levels in comparison with nondiabetic rats", "setting": "[4]; immunofluorescence", "result": "even increased"}, {"measurement": "differences in the cornea, pupil size, or intraocular pressure among groups", "setting": "[5]", "result": "No significant differences"}, {"measurement": "b-wave amplitude, day 14 vs day −1", "setting": "[6]", "result": "no reduction of b-wave amplitude was observed"}, {"measurement": "b-wave implicit time, day 14 vs day −1", "setting": "[6]", "result": "did not increase"}, {"measurement": "ratio of apoptosis in all retinal layers vs diabetic rats treated with placebo", "setting": "[7]", "result": "significantly lower"}]}
